Calls of active or inactive are those of the source. The rule behind the calls is not given here.
Key:
RAW264.7 [1] = assay: Inhibition of RANKL-induced osteoclastogenesis in mouse RAW264.7 cells assessed as TRAP-positive cells at 10 uM after 1 hr by microplate reader assay; type: functional; design: scale not given: the % may be the effect or the level left
In short: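 RAW264.7 plated at 1 10^3 cells/well in α-MEM/10% FBS with 100 ng/mL RANKL; compound (10 μM) or DMSO vehicle added after 24 h. On day 4, cells fixed (10% formalin 10 min, 95% ethanol 1 min). TRAP activity measured in 50 mM citrate pH 4.6 with 10 mM tartrate and 5 mM p-nitrophenylphosphate for 1 h, stopped with 0.1 N NaOH, A410. Triplicate; 100% = RANKL minus vehicle difference.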

Macrophage = assay: Inhibition of RANKL-induced osteoclastogenesis in BALB/c mouse Bone marrow macrophages assessed as decrease in TRAP-positive cells after 1 hr by microplate reader assay; type: functional, cell-based
In short: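 BALB/c femur/tibia monocytes grown 1 day with 10 ng/mL M-CSF, then nonadherent cells 3 days with 30 ng/mL M-CSF. Adherent BMMs plated at 3 10^5 cells/well with 100 ng/mL RANKL and 30 ng/mL M-CSF, then given compound dose series. TRAP activity read via p-nitrophenylphosphate hydrolysis (pH 4.6 citrate, tartrate, 1 h, A410). IC50 derived.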

[2] = Cytotoxicity against mouse RAW264.7 cells assessed as cell viability at 30 uM after day 4 by CCK-8 assay; type: cell-based; conditions: read-out: Activity
In short: (§1)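 RAW264.7 cells exposed to compound at 30 μM final for 1 day or 4 days; viability read by CCK-8 assay.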

[3] = Cytotoxicity against mouse RAW264.7 cells assessed as cell viability at 30 uM after day 1 by CCK-8 assay; type: cell-based; conditions: read-out: Activity; in short: as §1
RAW264.7 [4] = assay: Inhibition of RANKL-induced osteoclastogenesis in mouse RAW264.7 cells assessed as decrease in TRAP-positive cells after 1 hr by microplate reader assay; type: functional, cell-based; conditions: RAW264.7, 1 h
In short: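 RAW264.7 in α-MEM/10% FBS plus 100 ng/mL RANKL; compound or DMSO vehicle added after 24 h, dose-dependent series. On day 4, cells fixed and TRAP activity read as p-nitrophenylphosphate (5 mM) hydrolysis in tartrate-containing citrate buffer pH 4.6, 1 h, NaOH stop, A410. IC50 derived; triplicate.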

RAW264.7 [5] = assay: Inhibition of TRAP mRNA expression in mouse RAW264.7 cells at 10 uM by RT-PCR analysis; type: functional, cell-based
RAW264.7 [6] = assay: Inhibition of RANKL-induced ERK phosphorylation in mouse RAW264.7 cells at 10 uM by Western blot analysis; type: cell-based
RAW264.7 [7] = assay: Inhibition of c-Src mRNA expression in mouse RAW264.7 cells at 10 uM by RT-PCR analysis; type: functional, cell-based
[8] = Inhibition of NFkappa signaling in mouse RAW264.7 cells assessed as reduction in RANKL-induced transcriptional activation on NF-kappaB at 10 uM by luciferase reporter gene assay; type: cell-based
RAW264.7 [9] = assay: Downregulation of RANKL-induced NFATc1 mRNA expression in mouse RAW264.7 cells at 10 uM by RT-PCR analysis; type: functional, cell-based
RAW264.7 [10] = assay: Downregulation of RANKL-induced fra2 mRNA expression in mouse RAW264.7 cells at 10 uM by RT-PCR analysis; type: functional, cell-based
RAW264.7 [11] = assay: Inhibition of MMP-7 mRNA expression in mouse RAW264.7 cells at 10 uM by RT-PCR analysis; type: functional, cell-based
RAW264.7 [12] = assay: Downregulation of RANKL-induced c-fos mRNA expression in mouse RAW264.7 cells at 10 uM by RT-PCR analysis; type: functional, cell-based
[13] = Inhibition of NFkappa signaling in mouse RAW264.7 cells assessed as reduction in RANKL-induced transcriptional activation on NF-kappaB by luciferase reporter gene assay; type: cell-based

Question: With `CC1(C)Oc2cc(O)ccc2C2C1=CCn1c(=O)n(-c3ccc(Cl)cc3)c(=O)n12` (centres undefined) as the molecule, how does the Activity (RAW264.7 [1]) read?
Answer: 112%

Question: With `CC(=O)N1CCC2(CC1)Oc1cc(O)ccc1C1C2=CCn2c(=O)n(-c3ccccc3)c(=O)n21` (centres undefined) as the molecule, how does the Activity (RAW264.7 [1]) read?
Answer: 113%

Question: What does the source list for `CC1(C)Oc2cc(O)ccc2C2C1=CCn1c(=O)n(-c3ccc(F)cc3)c(=O)n12` (centres undefined)?
Answer: Activity (RAW264.7 [1]): 68%; IC50 (Macrophage): 11.9 µM; viability at 4 day, 30 µM [2]: 80.7%; viability at 1 day, 30 µM [3]: 99%; IC50 (RAW264.7 [4]): 8.08 µM

Question: With `CC1(C)Oc2cc(O)ccc2C2C1=CCn1c(=O)n(C3CCCCC3)c(=O)n12` (centres undefined) as the molecule, how does the Activity (RAW264.7 [1]) read?
Answer: 113%

Question: Which Activity (RAW264.7 [1]) does the source give for `CC1(C)Oc2cc(O)ccc2C2C1=CCn1c(=O)n(Cc3ccccc3)c(=O)n12` (centres undefined) here?
Answer: 98%

Question: Which Activity (RAW264.7 [1]) does the source give for `CC1(C)Oc2cc(F)ccc2C2C1=CCn1c(=O)n(-c3ccccc3)c(=O)n12` (centres undefined) here?
Answer: 121%

Question: Which inhibition (RAW264.7 [5]) does the source give for `CC1(C)Oc2ccccc2C2C1=CCn1c(=O)n(-c3ccccc3)c(=O)n12` (centres undefined) here?
Answer: inactive

Question: What about the Activity (RAW264.7 [1]) of the same molecule?
Answer: 104%

Question: And the inhibition (RAW264.7 [6])?
Answer: inactive

Question: What about the inhibition (RAW264.7 [7]) of the same molecule?
Answer: inactive

Question: What about the inhibition [8] of the same molecule?
Answer: Active

Question: And the Activity (RAW264.7 [9])?
Answer: inactive

Question: And the Activity (RAW264.7 [10])?
Answer: inactive

Question: And the inhibition (RAW264.7 [11])?
Answer: inactive

Question: What about the Activity (RAW264.7 [12]) of the same molecule?
Answer: inactive

Question: For `CC1(C)Oc2cc(O)ccc2C2C1=CCn1c(=O)n(-c3ccccc3Cl)c(=O)n12` (centres undefined), which Activity (RAW264.7 [1]) is on record?
Answer: 95%

Question: With `COc1ccc2c(c1)C1C(=CCn3c(=O)n(-c4ccccc4)c(=O)n31)C(C)(C)O2` (centres undefined) as the molecule, how does the Activity (RAW264.7 [1]) read?
Answer: 100%

Question: Which results are given for `Cc1ccc(-n2c(=O)n3n(c2=O)C2C(=CC3)C(C)(C)Oc3cc(O)ccc32)cc1` (centres undefined)?
Answer: inhibition (RAW264.7 [5]): Active; Activity (RAW264.7 [1]): 50%; inhibition (RAW264.7 [6]): Active; inhibition [13]: Dose-dependent effect; inhibition (RAW264.7 [7]): Active; Activity (RAW264.7 [9]): Active; IC50 (Macrophage): 7.05 µM; Activity (RAW264.7 [10]): Active; inhibition (RAW264.7 [11]): Active; Activity (RAW264.7 [12]): Active; viability at 4 day, 30 µM [2]: 86.9%; viability at 1 day, 30 µM [3]: 100%; IC50 (RAW264.7 [4]): 7.97 µM

Question: Which inhibition (RAW264.7 [5]) does the source give for `CC1(C)Oc2cc(O)ccc2C2C1=CCn1c(=O)n(-c3ccccc3)c(=O)n12` (centres undefined) here?
Answer: Active

Question: And the Activity (RAW264.7 [1])?
Answer: 43%

Question: What about the inhibition (RAW264.7 [6]) of the same molecule?
Answer: Active

Question: What about the inhibition [13] of the same molecule?
Answer: Dose-dependent effect

Question: What about the inhibition (RAW264.7 [7]) of the same molecule?
Answer: Active

Question: What about the Activity (RAW264.7 [9]) of the same molecule?
Answer: Active

Question: And the IC50 (Macrophage)?
Answer: 6.13 µM

Question: What about the Activity (RAW264.7 [10]) of the same molecule?
Answer: Active

Question: And the inhibition (RAW264.7 [11])?
Answer: Active

Question: What about the Activity (RAW264.7 [12]) of the same molecule?
Answer: Active

Question: What about the viability at 4 day, 30 µM [2] of the same molecule?
Answer: 74%

Question: What about the viability at 1 day, 30 µM [3] of the same molecule?
Answer: 85.9%

Question: What about the IC50 (RAW264.7 [4]) of the same molecule?
Answer: 7.07 µM

Question: With `CC1(C)Oc2cc(O)ccc2C2C1=CCn1c(=O)n(-c3ccccc3I)c(=O)n12` (centres undefined) as the molecule, how does the Activity (RAW264.7 [1]) read?
Answer: 101%

Question: Which Activity (RAW264.7 [1]) does the source give for `COc1cccc(-n2c(=O)n3n(c2=O)C2C(=CC3)C(C)(C)Oc3cc(O)ccc32)c1` (centres undefined) here?
Answer: 86%

Question: Which Activity (RAW264.7 [1]) does the source give for `CC1(C)Oc2cc(O)ccc2C2C1=CCn1c(=O)n(-c3cccc([N+](=O)[O-])c3)c(=O)n12` (centres undefined) here?
Answer: 105%

Question: For `COc1ccc2c(c1)OC(C)(C)C1=CCn3c(=O)n(-c4ccccc4)c(=O)n3C12` (centres undefined), which Activity (RAW264.7 [1]) is on record?
Answer: 108%

Question: Which Activity (RAW264.7 [1]) does the source give for `CC1(C)Oc2cc(O)ccc2C2C1=CCn1c(=O)n(-c3ccc(Br)cc3)c(=O)n12` (centres undefined) here?
Answer: 83%

Question: Which Activity (RAW264.7 [1]) does the source give for `O=c1n(-c2ccccc2)c(=O)n2n1CC=C1C2c2ccc(O)cc2OC12CCCC2` (centres undefined) here?
Answer: 30%

Question: And the IC50 (Macrophage)?
Answer: 6.05 µM

Question: And the viability at 4 day, 30 µM [2]?
Answer: 46%

Question: And the viability at 1 day, 30 µM [3]?
Answer: 77.8%

Question: And the IC50 (RAW264.7 [4])?
Answer: 5.09 µM

Question: For `CCCN1CCC2(CC1)Oc1cc(O)ccc1C1C2=CCn2c(=O)n(-c3ccccc3)c(=O)n21` (centres undefined), which Activity (RAW264.7 [1]) is on record?
Answer: 99%

Question: With `COc1cc2c(cc1OC)C1C(=CCn3c(=O)n(-c4ccccc4)c(=O)n31)C(C)(C)O2` (centres undefined) as the molecule, how does the Activity (RAW264.7 [1]) read?
Answer: 99%

Question: For `COc1ccc(-n2c(=O)n3n(c2=O)C2C(=CC3)C(C)(C)Oc3cc(O)ccc32)cc1` (centres undefined), which Activity (RAW264.7 [1]) is on record?
Answer: 93%

Question: For `COc1ccc2c(c1O)OC(C)(C)C1=CCn3c(=O)n(-c4ccccc4)c(=O)n3C12` (centres undefined), which Activity (RAW264.7 [1]) is on record?
Answer: 69%

Question: What about the IC50 (Macrophage) of the same molecule?
Answer: 22.2 µM

Question: With `CNc1ccc2c(c1)OC(C)(C)C1=CCn3c(=O)n(-c4ccccc4)c(=O)n3C12` (centres undefined) as the molecule, how does the Activity (RAW264.7 [1]) read?
Answer: 107%

Question: With `CC1(C)Oc2cc(O)ccc2C2C1=CCn1c(=O)n(-c3ccc(C(C)(C)C)cc3)c(=O)n12` (centres undefined) as the molecule, how does the Activity (RAW264.7 [1]) read?
Answer: 53%

Question: And the IC50 (Macrophage)?
Answer: 6.77 µM

Question: What about the viability at 4 day, 30 µM [2] of the same molecule?
Answer: 73.4%

Question: What about the viability at 1 day, 30 µM [3] of the same molecule?
Answer: 79.7%

Question: And the IC50 (RAW264.7 [4])?
Answer: 6.94 µM

Question: For `Cn1c(=O)n2n(c1=O)C1C(=CC2)C(C)(C)Oc2cc(O)ccc21` (centres undefined), which Activity (RAW264.7 [1]) is on record?
Answer: 95%

— ChEMBL document CHEMBL1799963, “Discovery of novel benzopyranyl tetracycles that act as inhibitors of osteoclastogenesis induced by receptor activator of NF-κB ligand” (J Med Chem, 2010)
